Active and inactive are the calls of the source. The calls are words filed in the database; no cut-off is given here.
Columns and labels:
[1] = molecular target: DNA topoisomerase 2-alpha (Homo sapiens) (UniProt P11388); test: Inhibition of recombinant human topoisomerase 2 alpha-mediated relaxation of supercoiled pBR322 DNA at 100 uM incubated for 30 mins by ethidium bromide staining based agarose gel electrophoresis method
Procedure, shortened: (§1)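 Supercoiled pBR322 plasmid incubated with human recombinant topoisomerase II without or with compound at 100 μM, or at 25 and 50 μM; m-AMSA 20 μM as reference; relaxation inhibition judged from electrophoretic pattern of supercoiled DNA versus relaxed topoisomers.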

MSTO-211H = test: Growth inhibition of human MSTO-211H cells incubated for 72 hrs by trypan blue assay; assay type: functional
Procedure, shortened: (§2)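 HeLa, A2780 and MSTO-211H human tumor cells; GI50 taken as the concentration (μM) inhibiting growth of 50% of cells relative to an untreated control culture; mean ± SD of at least three independent experiments.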

HeLa = test: Growth inhibition of human HeLa cells incubated for 72 hrs by trypan blue assay; assay type: functional; procedure, shortened: as §2
A2780 [2] = test: Growth inhibition of human A2780 cells incubated for 72 hrs by trypan blue assay; assay type: functional; conditions: A2780, 72 h; procedure, shortened: as §2
[3] = molecular target: DNA topoisomerase 2-alpha (Homo sapiens) (UniProt P11388); test: Inhibition of recombinant human topoisomerase 2 alpha-mediated relaxation of supercoiled pBR322 DNA at 25 uM incubated for 30 mins by ethidium bromide staining based agarose gel electrophoresis method; procedure, shortened: as §1
[4] = molecular target: DNA topoisomerase 2-alpha (Homo sapiens) (UniProt P11388); test: Inhibition of recombinant human topoisomerase 2 alpha-mediated relaxation of supercoiled pBR322 DNA at 50 uM incubated for 30 mins by ethidium bromide staining based agarose gel electrophoresis method; procedure, shortened: as §1
[5] = molecular target: DNA topoisomerase 2-alpha (Homo sapiens) (UniProt P11388); test: Inhibition of recombinant human topoisomerase 2 alpha-mediated relaxation of supercoiled pBR322 DNA at 100 uM incubated for 30 mins by ethidium bromide staining based agarose gel electrophoresis method relative to control; procedure, shortened: as §1
A2780 [6] = test: Induction of apoptosis in human A2780 cells assessed as decrease of mitochondrial membrane potential incubated for 28 hrs by JC-1 staining based flow cytometry
A2780 [7] = test: Induction of apoptosis in human A2780 cells assessed as increase in sub-G0 accumulation at 50 uM incubated for 28 hrs by propidium iodide staining based flow cytometry relative to control; assay type: functional
Procedure, shortened: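 A2780 cells treated 28 h at 10 and 50 μM alongside untreated control, stained with propidium iodide, DNA content per cell measured by flow cytometry; apoptotic fraction taken as sub-G0 (hypodiploid) peak.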

A2780 [8] = test: Induction of apoptosis in human A2780 cells assessed as polarization of mitochondrial membrane potential at 50 uM incubated for 28 hrs by JC-1 staining based flow cytometry (reference value: 96.1 %); assay type: functional
Procedure, shortened: (§3)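 A2780 cells exposed 28 h to increasing concentrations versus untreated control, stained with JC-1 and analysed by flow cytometry; mitochondrial potential read as red aggregate versus green monomer fluorescence; percentages of cells with polarized and depolarized mitochondria reported.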

A2780 [9] = test: Induction of apoptosis in human A2780 cells assessed as depolarization of mitochondrial membrane potential at 10 uM incubated for 28 hrs by JC-1 staining based flow cytometry (reference value: 3.8 %); assay type: functional; procedure, shortened: as §3
A2780 [10] = test: Induction of apoptosis in human A2780 cells assessed as polarization of mitochondrial membrane potential at 10 uM incubated for 28 hrs by JC-1 staining based flow cytometry (reference value: 96.1 %); assay type: functional; procedure, shortened: as §3
A2780 [11] = test: Induction of apoptosis in human A2780 cells assessed as depolarization of mitochondrial membrane potential at 50 uM incubated for 28 hrs by JC-1 staining based flow cytometry (reference value: 3.8 %); assay type: functional; procedure, shortened: as §3
[12] = molecular target: DNA topoisomerase 2-alpha (Homo sapiens) (UniProt P11388); test: Inhibition of recombinant human topoisomerase 2 alpha-mediated relaxation of supercoiled pBR322 DNA at 50 uM incubated for 30 mins by ethidium bromide staining based agarose gel electrophoresis method relative to control; procedure, shortened: as §1

Sequence of DNA topoisomerase 2-alpha (Homo sapiens) (P11388 whole entry): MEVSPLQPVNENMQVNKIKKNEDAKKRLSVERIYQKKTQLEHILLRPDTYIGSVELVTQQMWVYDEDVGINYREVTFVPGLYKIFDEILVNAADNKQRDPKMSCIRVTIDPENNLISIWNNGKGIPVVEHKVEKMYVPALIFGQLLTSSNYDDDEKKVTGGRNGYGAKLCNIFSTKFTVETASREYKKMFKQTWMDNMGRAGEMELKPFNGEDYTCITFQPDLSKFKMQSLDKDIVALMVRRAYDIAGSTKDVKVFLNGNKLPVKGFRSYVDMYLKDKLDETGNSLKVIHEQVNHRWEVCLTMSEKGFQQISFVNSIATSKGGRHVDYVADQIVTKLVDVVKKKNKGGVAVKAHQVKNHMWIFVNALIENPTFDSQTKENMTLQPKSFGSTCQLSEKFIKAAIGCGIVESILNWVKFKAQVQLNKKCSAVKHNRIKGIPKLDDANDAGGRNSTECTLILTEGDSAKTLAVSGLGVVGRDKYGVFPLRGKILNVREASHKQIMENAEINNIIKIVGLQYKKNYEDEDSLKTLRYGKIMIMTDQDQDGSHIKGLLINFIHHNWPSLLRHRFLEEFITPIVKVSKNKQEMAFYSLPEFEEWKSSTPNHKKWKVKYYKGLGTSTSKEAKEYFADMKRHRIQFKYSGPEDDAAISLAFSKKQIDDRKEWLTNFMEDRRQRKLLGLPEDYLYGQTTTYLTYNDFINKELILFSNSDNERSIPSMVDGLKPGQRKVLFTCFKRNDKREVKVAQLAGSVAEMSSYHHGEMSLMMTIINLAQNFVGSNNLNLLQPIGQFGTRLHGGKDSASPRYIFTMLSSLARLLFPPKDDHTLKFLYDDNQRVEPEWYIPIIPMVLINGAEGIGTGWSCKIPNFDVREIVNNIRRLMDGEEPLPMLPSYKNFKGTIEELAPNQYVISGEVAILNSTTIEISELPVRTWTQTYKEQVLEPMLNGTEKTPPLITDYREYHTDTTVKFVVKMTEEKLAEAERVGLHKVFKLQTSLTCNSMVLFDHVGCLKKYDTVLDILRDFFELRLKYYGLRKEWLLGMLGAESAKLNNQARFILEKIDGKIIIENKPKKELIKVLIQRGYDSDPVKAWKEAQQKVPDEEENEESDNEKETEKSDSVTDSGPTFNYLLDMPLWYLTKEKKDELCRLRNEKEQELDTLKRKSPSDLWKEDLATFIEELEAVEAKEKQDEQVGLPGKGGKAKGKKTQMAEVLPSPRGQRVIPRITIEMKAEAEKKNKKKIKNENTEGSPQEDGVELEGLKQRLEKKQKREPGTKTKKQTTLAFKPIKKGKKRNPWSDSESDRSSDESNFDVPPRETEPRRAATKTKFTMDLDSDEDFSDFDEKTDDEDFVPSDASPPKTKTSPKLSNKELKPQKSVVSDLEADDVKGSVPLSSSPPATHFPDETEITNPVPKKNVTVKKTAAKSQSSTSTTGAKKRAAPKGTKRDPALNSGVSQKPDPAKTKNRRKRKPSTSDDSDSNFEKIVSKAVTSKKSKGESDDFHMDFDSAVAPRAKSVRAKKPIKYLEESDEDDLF

Row | SMILES | inhibition [1] | GI50 (MSTO-211H) [µM] | GI50 (HeLa) [µM] | GI50 (A2780 [2]) [µM] | also measured
1 | Cc1c(-c2ccc(O)cc2)n(CCCCOc2ccccc2)c2ccc(O)cc12 | Active | 2.9 | 4 | 2 | 
2 | COc1cc(NS(C)(=O)=O)ccc1Nc1c2ccccc2nc2ccccc12 [AMSACRINE] |  | 0.019 | 0.031 | 0.027 | 
3 | Cc1c(-c2ccc(O)c(O)c2)n(CCCCOc2ccccc2)c2ccc(O)cc12 | Active | 3.4 | 10 | 4.3 | 
4 | Cc1c(-c2ccc(O)c(O)c2)n(C)c2ccc(O)cc12 | inactive | > 20 | > 20 | 14 | 
5 | CCCn1c(-c2ccc(O)c(O)c2)c(C)c2cc(O)ccc21 | Active | > 20 | > 20 | 8.4 | 
6 | Cc1c(-c2ccc(O)cc2)[nH]c2ccc(O)cc12 | Active | > 20 | 16 | 11 | inhibition [3]: inactive; inhibition [4]: inactive
7 | Cc1c(-c2ccc(O)cc2)n(CC(=O)O)c2ccccc12 | inactive | > 20 | > 20 | > 20 | 
8 | Cc1c(-c2ccc(O)cc2)n(CCCCOc2ccccc2)c2ccccc12 | Active | 3.3 | 11 | 3.1 | 
9 | Cc1c(-c2ccc(OC(=O)c3c[nH]cn3)cc2)[nH]c2ccccc12 |  | > 20 | > 20 | > 20 | 
10 | Cc1c(-c2ccc(O)c(O)c2)n(CCCOc2ccccc2)c2ccc(O)cc12 | Active | 7.1 | 18 | 7.4 | 
11 | CCCn1c(-c2ccc(O)cc2)c(C)c2ccccc21 | inactive | 7.1 | > 20 | 9 | 
12 | Cc1c(-c2ccc(O)c(O)c2)[nH]c2ccc(O)cc12 |  | > 20 | > 20 | 2.2 | inhibition [5]: 100%; inhibition [3]: Active; inhibition [4]: Active
13 | Cc1c(-c2ccc(O)cc2)n(CCCOc2ccccc2)c2ccc(O)cc12 | Active | 2.4 | 4.4 | 2.2 | Activity (A2780 [6]): Dose-dependent effect; inhibition [3]: Active; Activity (A2780 [7]): 30%; Activity (A2780 [8]): 57.7%; inhibition [4]: Active; Activity (A2780 [9]): 12.6%; Activity (A2780 [10]): 87%; Activity (A2780 [11]): 42.2%; inhibition [12]: 100%
14 | Cc1ncsc1C(=O)Oc1ccc(-c2[nH]c3ccccc3c2C)cc1 |  | > 20 | > 20 | 13 | 
15 | Cc1c(-c2ccc(O)cc2)n(CCOc2ccccc2)c2ccc(O)cc12 | Active | 7.6 | 15 | 4.7 | 
16 | CCOC(=O)Cn1c(-c2ccc(O)cc2)c(C)c2ccccc21 | inactive | > 20 | > 20 | 13 | 
17 | Cc1c(-c2ccc(O)cc2)[nH]c2ccccc12 |  | > 20 | > 20 | > 20 | 
18 | O=c1c(O)c(-c2ccc(O)c(O)c2)oc2cc(O)cc(O)c12 [QUERCETIN] |  | > 20 | 17.7 | 19.7 | 
19 | COc1ccc2c(c1)c(C)c(-c1ccc(OC)c(OC)c1)n2CCCCOc1ccccc1 | inactive | 13 | > 20 | 17 | 
20 | CCCn1c(-c2ccc(O)cc2)c(C)c2cc(O)ccc21 | Active | 2.9 | 7.9 | 2.3 | 

— ChEMBL document CHEMBL4613283, “Synthesis, Antiproliferative Effect, and Topoisomerase II Inhibitory Activity of 3-Methyl-2-phenyl-1H-indoles” (2020)
